The nature of assay [1]: Compound evaluated in vitro against five gram-negative bacterial strains and geometric means of the minimum inhibitory concentrations (MIC) reported. Type of assay: functional. Also noted: unit not given here. The essentials:
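Geometric mean MIC across five Gram-negative strains (E. coli H560, E. coli Vogel, Enterobacter cloacae MA 2646, Klebsiella pneumoniae MGH-2, Proteus rettgeri M1771). Mean taken as antilog of the averaged log MIC values.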

In assay [2] the test system is Escherichia coli. The assay is described as follows: In vivo protection against gram-negative Escherichia coli vogel in mouse after oral administration. The following applies: read-out: PD50.
The subject of assay [3] is Escherichia coli. The assay is described as follows: In vivo protection against gram-negative Escherichia coli vogel in mouse after subcutaneous administration. The conditions noted are these: sc, read-out: PD50.
The nature of assay [4]: Compound evaluated in vitro against five gram-positive bacterial strains and geometric means of the minimum inhibitory concentrations (MIC) reported. It counts as functional. Set-up: unit not given here. In outline:
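Geometric mean MIC across five Gram-positive strains, taken as antilog of the averaged log MIC values.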

Assay [5] deals with DNA gyrase (Escherichia coli, UniProt P0AES4+P0AES6). The experiment in a line: Compound evaluated in vitro for the ability to inhibit gyrase. Type of assay: protein-complex assay. The following applies: read-out: I50 (converted). In outline:
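DNA gyrase isolated from Escherichia coli H560 cells; inhibition given as I50.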

`Br.Nc1c(F)c(N2C[C@@H]3CC2CN3)c(F)c2c1c(=O)c(C(=O)O)cn2C1CC1`: the MIC in assay [1] is reported as 0.07; in assay [4], 0.25. Besides, the ED50 in assay [2] came to 6.1 mg/kg; in assay [3], 1.1 mg/kg.

`CCN[C@@H]1C[C@H]2CC[C@@H](C1)N2c1c(F)cc2c(=O)c(C(=O)O)cn(C3CC3)c2c1F`: the MIC in assay [1] is 0.61; in assay [4], 0.17. Moreover, the values for the ED50 in assay [2] and in assay [3] were 5.8 mg/kg and 3 mg/kg, respectively. The IC50 in assay [5] is 9.1 µM.

Take `O=C(O)c1cn(C2CC2)c2c(F)c(N3CC4CCC3CN4)c(F)cc2c1=O` (stereo unspecified): the MIC in assay [1] is 0.09; in assay [4] it was 0.3. In addition, the ED50 was 2.9 mg/kg in assay [2] and 1.3 mg/kg in assay [3]. Further, the IC50 in assay [5] was 16.8 µM.

For `NC1CCN(c2c(F)cc3c(=O)c(C(=O)O)cn(C4CC4)c3c2F)CC1`, the MIC in assay [1] is given as 0.2; in assay [4] it was 0.08. The ED50 in assay [2] is 4.7 mg/kg; in assay [3], 1.4 mg/kg. Also, the IC50 in assay [5] was under 1.38 µM.

As for `CN1CC2CCC1CN2c1c(F)cc2c(=O)c(C(=O)O)cn(C3CC3)c2c1F` (stereo unspecified), the MIC in assay [1] came to 0.13; in assay [4], 0.15. Also, the ED50 in assay [2] and in assay [3] was under 1.6 mg/kg in each case. Besides, the IC50 in assay [5] was 16.2 µM.

In the case of `CN1CC2CCC1CN2c1nc2c(cc1F)c(=O)c(C(=O)O)cn2C1CC1` (stereo unspecified), the MIC in assay [1] came out at 0.1; in assay [4] it was 0.26. Further, the ED50 in assay [2] was found to be 1.4 mg/kg; in assay [3], 1.1 mg/kg. The IC50 in assay [5] is 14.8 µM.

Take `CCN[C@H]1C[C@H]2CC[C@@H](C1)N2c1c(F)cc2c(=O)c(C(=O)O)cn(C3CC3)c2c1F`: the MIC in assay [1] is reported as 0.6; in assay [4], 0.46. Also, the ED50 was over 12.5 mg/kg in assay [2] and 6.5 mg/kg in assay [3]. The IC50 in assay [5] was 15.1 µM.

For the compound `O=C(O)c1cn(C2CC2)c2nc(N3CCNCC3)c(F)cc2c1=O`, the MIC in assay [1] was found to be 0.06; in assay [4], 1.21. Moreover, the ED50 in assay [2] amounted to 0.7 mg/kg; in assay [3], 0.4 mg/kg. In assay [5], the IC50 is 150 µM.

Turning to `Nc1c(F)c(N2CC3CCC2CN3)c(F)c2c1c(=O)c(C(=O)O)cn2C1CC1` (stereo unspecified), the MIC in assay [1] and in assay [4] was 0.06 each time. The values for the ED50 in assay [2] and in assay [3] were 3.6 mg/kg and 0.7 mg/kg, respectively. Moreover, the IC50 in assay [5] was 14.1 µM.

For the compound `CCN[C@H]1C[C@H]2CC[C@@H](C1)N2c1cc2c(cc1F)c(=O)c(C(=O)O)cn2C1CC1.F`, the MIC in assay [1] came to 2.76; in assay [4], 1.81. Besides, the IC50 in assay [5] was 41.7 µM.

On to `Cl.N[C@H]1C[C@H]2CC[C@@H](C1)N2c1nc2c(cc1F)c(=O)c(C(=O)O)cn2C1CC1`, for which the MIC turned out to be 0.79 in assay [1] and 0.4 in assay [4]. For the same compound, the results for the ED50 in assay [2] and in assay [3] were 71 mg/kg and 6 mg/kg, respectively. In assay [5], the IC50 was 18.3 µM.

As for `Cl.N[C@@H]1C[C@H]2CC[C@@H](C1)N2c1c(F)cc2c(=O)c(C(=O)O)cn(C3CC3)c2c1F`, the MIC in assay [1] is reported as 0.26; in assay [4], 0.11. The ED50 was determined as 21 mg/kg in assay [2] and 4 mg/kg in assay [3]. Moreover, in assay [5], the IC50 is 8.92 µM.

In the case of `NC1CCN(c2nc3c(cc2F)c(=O)c(C(=O)O)cn3C2CC2)CC1`, the MIC is 0.11 in assay [1] and 0.23 in assay [4]. Besides, the ED50 in assay [2] was found to be 4.6 mg/kg; in assay [3], 0.8 mg/kg. Moreover, the IC50 in assay [5] is 8.66 µM.

`O=C(O)c1cn(C2CC2)c2nc(N3C[C@H]4CC3CN4)c(F)cc2c1=O`: the MIC is recorded as 0.08 in assay [1] and 0.46 in assay [4]. For the same compound, the ED50 in assay [2] was 53 mg/kg; in assay [3] it was 37 mg/kg. For the same compound, the IC50 in assay [5] was 18.3 µM.

Turning to `Cl.O=C(O)c1cn(C2CC2)c2nc(N3C[C@@H]4CC3CN4)c(F)cc2c1=O`, the MIC in assay [1] worked out at 0.03; in assay [4], 0.26. Besides, the results for the ED50 in assay [2] and in assay [3] were 2.2 mg/kg and 1.6 mg/kg, respectively.

The values are drawn from ChEMBL document CHEMBL1125245, “Quinolone antibacterials: preparation and activity of bridged bicyclic analogues of the C7-piperazine” (J Med Chem, 1991).
